In ChEMBL document CHEMBL2086314, “Synthesis and anticonvulsant activity of new N-Mannich bases derived from 3-(2-fluorophenyl)- and 3-(2-bromophenyl)-pyrrolidine-2,5-diones. Part II” (Bioorg Med Chem, 2012):
Active and inactive are the calls of the source. The rule behind the calls is not given here.

Experiments:
Mus musculus [1] = experiment: Anticonvulsant activity in CF-1 albino mouse assessed as protection from maximal electric shock-induced seizures at 300 mg/kg, ip measured after 0.5 hrs; type: functional, organism-based; set-up: dose 300 mg/kg
Summary of the method: (§1)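 Male CF-1 mice dosed ip at 30, 100 or 300 mg/kg, suspension in 0.5% methylcellulose/water. MES: corneal electrodes primed with electrolyte containing anaesthetic, 50 mA, 60 Hz, 0.2 s. Examined 0.5 and 4 h after dosing. Value is the minimum dose protecting half or more of the animals.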

Mus musculus [2] = experiment: Anticonvulsant activity in ip dosed CF-1 albino mouse assessed as protection from maximal electric shock-induced seizures measured after 4 hrs; type: functional; conditions: read-out: MED; summary of the method: as §1
Mus musculus [3] = experiment: Neurotoxicity in ip dosed CF-1 albino mouse assessed as motor impairment measured after 0.5 hrs by rotarod test; type: toxicity, organism-based; conditions: in vivo
Summary of the method: (§2)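 Rotarod neurotoxicity in male CF-1 mice given ip doses of 30, 100 or 300 mg/kg (0.5% methylcellulose suspension), examined 0.5 and 4 h after dosing. Impairment means failing to hold balance on the rod for 1 min. Value is the minimum dose causing toxicity in half or more of the animals; response comments are recorded.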

Mus musculus [4] = experiment: Neurotoxicity in CF-1 albino mouse assessed as motor impairment at 300 mg/kg, ip measured after 4 hrs by rotarod test; type: toxicity, organism-based; set-up: dose 300 mg/kg, route intraperitoneal; conditions: in vivo; summary of the method: as §2
Mus musculus [5] = experiment: Anticonvulsant activity in CF-1 albino mouse assessed as protection from maximal electric shock-induced seizures at 300 mg/kg, ip measured after 4 hrs; type: functional, organism-based; set-up: dose 300 mg/kg; summary of the method: as §1
Mus musculus [6] = experiment: Neurotoxicity in CF-1 albino mouse assessed as motor impairment at 300 mg/kg, ip measured after 0.5 hrs by rotarod test; type: toxicity, organism-based; set-up: dose 300 mg/kg, route intraperitoneal; conditions: in vivo; summary of the method: as §2
Mus musculus [7] = experiment: Anticonvulsant activity in ip dosed CF-1 albino mouse assessed as protection against subcutaneous pentylenetetrazol-induced seizures measured after 4 hrs; type: functional; conditions: read-out: MED
Summary of the method: (§3)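 scPTZ test in male CF-1 mice. Compound suspended in 0.5% methylcellulose/water, ip at 30, 100 or 300 mg/kg. Pentylenetetrazole 85 mg/kg (CD97, clonic seizures lasting at least 5 s) given subcutaneously at the test time, read at 0.5 and 4 h. Value is the minimum dose protecting half or more of the animals.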

Mus musculus [8] = experiment: Anticonvulsant activity in ip dosed CF-1 albino mouse assessed as protection against subcutaneous pentylenetetrazol-induced seizures measured after 0.5 hrs; type: functional; conditions: read-out: MED; summary of the method: as §3
Mus musculus [9] = experiment: Anticonvulsant activity in CF-1 albino mouse assessed as protection against subcutaneous pentylenetetrazol-induced seizures at 300 mg/kg, ip measured after 4 hrs; type: functional, organism-based; set-up: dose 300 mg/kg; summary of the method: as §3
Mus musculus [10] = experiment: Neurotoxicity in CF-1 albino mouse assessed as myoclonic jerks at 300 mg/kg, ip measured after 0.5 hrs by rotarod test; type: toxicity, organism-based; set-up: dose 300 mg/kg, route intraperitoneal; conditions: in vivo
Rattus norvegicus [11] = experiment: Anticonvulsant activity in Sprague-Dawley rat assessed as protection from maximum electric shock-induced seizures at 30 mg/kg, po measured after 0.25 hrs; type: functional
Summary of the method: (§4)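 Male Sprague–Dawley rats, four per group, given 30 mg/kg orally as a suspension in 0.5% methylcellulose/water. MES stimulus 150 mA, 60 Hz, 0.2 s via corneal electrodes. Tested at 0.25, 0.5, 1, 2 and 4 h; value is rats protected out of four.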

Rattus norvegicus [12] = experiment: Anticonvulsant activity in Sprague-Dawley rat assessed as protection from maximum electric shock-induced seizures at 30 mg/kg, po measured after 0.5 hrs; type: functional; summary of the method: as §4
Rattus norvegicus [13] = experiment: Anticonvulsant activity in Sprague-Dawley rat assessed as protection from maximum electric shock-induced seizures at 30 mg/kg, po measured after 1 hr; type: functional; summary of the method: as §4
Rattus norvegicus [14] = experiment: Anticonvulsant activity in Sprague-Dawley rat assessed as protection from maximum electric shock-induced seizures at 30 mg/kg, po measured after 2 hrs; type: functional; summary of the method: as §4
Rattus norvegicus [15] = experiment: Anticonvulsant activity in Sprague-Dawley rat assessed as protection from maximum electric shock-induced seizures at 30 mg/kg, po measured after 4 hrs; type: functional; summary of the method: as §4
Rattus norvegicus [16] = experiment: Neurotoxicity in Sprague-Dawley rat assessed as motor impairment at 30 mg/kg, po by rotarod test; type: toxicity, organism-based; set-up: dose 30 mg/kg, route oral; conditions: in vivo
Summary of the method: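 Male Sprague–Dawley rats, four animals, oral 30 mg/kg in 0.5% methylcellulose/water. Motor impairment on the rotarod (failure to keep balance for 1 min) assessed alongside MES at five times from 0.25 to 4 h.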

Rattus norvegicus [17] = experiment: Anticonvulsant activity in po dosed Sprague-Dawley rat assessed as protection from maximum electric shock-induced seizures; type: functional
Summary of the method: (§5)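 Male Sprague–Dawley rats dosed orally (0.5% methylcellulose suspension). MES 150 mA, 60 Hz, 0.2 s; rotarod impairment is failure to keep balance for 1 min. Groups of eight, at the previously estimated time of peak effect, with doses varied until at least three points fell in the 10–90% range. ED50/TD50 with 95% confidence intervals from regression; PI = TD50/ED50.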

[18] = Neurotoxicity in po dosed Sprague-Dawley rat assessed as motor impairment measured at time of peak effect by rotarod test; type: toxicity, organism-based; conditions: in vivo; summary of the method: as §5
Rattus norvegicus [19] = experiment: Anticonvulsant activity in po dosed maximum electric shock-induced Sprague-Dawley rat assessed as time of peak effect; type: functional; summary of the method: as §5
Mus musculus [20] = experiment: Anticonvulsant activity in CF-1 albino mouse assessed as protection against 6 Hz psychomotor seizure at 100 mg/kg, ip measured after 0.25 hrs; type: functional; conditions: route intraperitoneal
Summary of the method: (§6)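 6-Hz psychomotor seizure in male CF-1 mice, compound suspended in 0.5% methylcellulose/water, given ip (100 or 75 mg/kg). Corneal stimulation with 0.2 ms monopolar rectangular pulses at 6 Hz for 3 s, 32 mA, constant-current device. Protected if normal exploratory behaviour resumes within 10 s. Tested 0.25–4 h after dosing; value is mice protected out of four.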

Mus musculus [21] = experiment: Anticonvulsant activity in CF-1 albino mouse assessed as protection against 6 Hz psychomotor seizure at 100 mg/kg, ip measured after 0.5 hrs; type: functional; conditions: route intraperitoneal; summary of the method: as §6
Mus musculus [22] = experiment: Anticonvulsant activity in CF-1 albino mouse assessed as protection against 6 Hz psychomotor seizure at 100 mg/kg, ip measured after 1 hr; type: functional; conditions: route intraperitoneal; summary of the method: as §6
Mus musculus [23] = experiment: Anticonvulsant activity in CF-1 albino mouse assessed as protection against 6 Hz psychomotor seizure at 100 mg/kg, ip measured after 2 hrs; type: functional; conditions: route intraperitoneal; summary of the method: as §6
Mus musculus [24] = experiment: Anticonvulsant activity in CF-1 albino mouse assessed as protection against 6 Hz psychomotor seizure at 100 mg/kg, ip measured after 4 hrs; type: functional; conditions: route intraperitoneal; summary of the method: as §6

| Structure (SMILES) | Activity (Mus musculus [1]) | minimal effective dose (Mus musculus [2]) | Activity (Mus musculus [4]) | Activity (Mus musculus [5]) | Activity (Mus musculus [6]) | also measured |
| --- | --- | --- | --- | --- | --- | --- |
| O=C1CC(c2ccccc2F)C(=O)N1CN1CCN(c2ccccc2)CC1 (racemic) | inactive | 300 mg/kg | Non-toxic |  |  | MTC (Mus musculus [3]): 300 mg/kg |
| O=C1CC(c2ccccc2F)C(=O)N1CN1CCN(c2cccc(Cl)c2)CC1 (racemic) | inactive |  | Non-toxic | inactive | Non-toxic |  |
| O=C1CC(c2ccccc2Br)C(=O)N1CN1CCN(c2cccc(C(F)(F)F)c2)CC1 (racemic) | inactive | 300 mg/kg |  |  | Non-toxic |  |
| CCC1(C)CC(=O)NC1=O (centres undefined) [ETHOSUXIMIDE] | inactive |  | Non-toxic | inactive | Non-toxic | minimal effective dose (Mus musculus [7]): 300 mg/kg; minimal effective dose (Mus musculus [8]): 100 mg/kg |
| Cl.Cl.O=C1CC(c2ccccc2F)C(=O)N1CN1CCN(CCO)CC1 (racemic) |  | 100 mg/kg | Non-toxic |  | Non-toxic | minimal effective dose (Mus musculus [8]): 300 mg/kg; Activity (Mus musculus [9]): inactive; Activity (Mus musculus [10]): Toxic; Activity (Rattus norvegicus [11]): 25%; Activity (Rattus norvegicus [12]): 25%; Activity (Rattus norvegicus [13]): 50%; Activity (Rattus norvegicus [14]): 25%; Activity (Rattus norvegicus [15]): 25%; Activity (Rattus norvegicus [16]): Non-toxic; ED50 (Rattus norvegicus [17]): > 500 mg/kg; TD50 [18]: > 500 mg/kg; Time (Rattus norvegicus [19]): 0.5 h; Activity (Mus musculus [20]): 50%; Activity (Mus musculus [21]): 25%; Activity (Mus musculus [22]): 0%; Activity (Mus musculus [23]): 0%; Activity (Mus musculus [24]): 0% |
| O=C1CC(c2ccccc2F)C(=O)N1CN1CCN(c2ccccc2Cl)CC1 (centres undefined) | inactive |  | Non-toxic | inactive | Non-toxic |  |
| O=C1CC(c2ccccc2F)C(=O)N1CN1CCN(c2ccccc2F)CC1 (racemic) | inactive |  | Non-toxic | inactive | Non-toxic |  |
| O=C1CC(c2ccccc2Br)C(=O)N1CN1CCN(c2ccccc2Cl)CC1 (racemic) | inactive | 300 mg/kg | Non-toxic |  | Non-toxic |  |
